Reference: ChEMBL document CHEMBL5705885, “CYT387, a selective JAK1/JAK2 inhibitor: in vitro assessment of kinase selectivity and preclinical studies using cell lines and primary cells from polycythemia vera patients” (Leukemia, 2009)

Columns and labels:
[1] = biological target: G protein-coupled receptor kinase 4 (Homo sapiens, UniProt P32298); settings: dose 100.0 nM
[2] = biological target: Serine/threonine-protein kinase Nek2 (Homo sapiens, UniProt P51955); assay: Inhibition of NEK2 (unknown origin)
[3] = biological target: Ephrin type-A receptor 1 (Homo sapiens, UniProt P21709); assay: Inhibition of EPHA1 (unknown origin)
[4] = biological target: Testis-specific serine/threonine-protein kinase 2 (Homo sapiens, UniProt Q96PF2); assay: Inhibition of STK22B (unknown origin)
[5] = biological target: BDNF/NT-3 growth factors receptor (Homo sapiens, UniProt Q16620); settings: dose 100.0 nM
[6] = biological target: Vascular endothelial growth factor receptor 2 (Homo sapiens, UniProt P35968); assay: Inhibition of KDR (unknown origin)
[7] = test system: RAF proto-oncogene serine/threonine-protein kinase (Homo sapiens), P04049 [Y340D]; settings: dose 100.0 nM
RAF proto-oncogene serine/threonine-protein kinase (Homo sapiens), P04049 [Y340D], sequence (P04049 whole entry Y340D): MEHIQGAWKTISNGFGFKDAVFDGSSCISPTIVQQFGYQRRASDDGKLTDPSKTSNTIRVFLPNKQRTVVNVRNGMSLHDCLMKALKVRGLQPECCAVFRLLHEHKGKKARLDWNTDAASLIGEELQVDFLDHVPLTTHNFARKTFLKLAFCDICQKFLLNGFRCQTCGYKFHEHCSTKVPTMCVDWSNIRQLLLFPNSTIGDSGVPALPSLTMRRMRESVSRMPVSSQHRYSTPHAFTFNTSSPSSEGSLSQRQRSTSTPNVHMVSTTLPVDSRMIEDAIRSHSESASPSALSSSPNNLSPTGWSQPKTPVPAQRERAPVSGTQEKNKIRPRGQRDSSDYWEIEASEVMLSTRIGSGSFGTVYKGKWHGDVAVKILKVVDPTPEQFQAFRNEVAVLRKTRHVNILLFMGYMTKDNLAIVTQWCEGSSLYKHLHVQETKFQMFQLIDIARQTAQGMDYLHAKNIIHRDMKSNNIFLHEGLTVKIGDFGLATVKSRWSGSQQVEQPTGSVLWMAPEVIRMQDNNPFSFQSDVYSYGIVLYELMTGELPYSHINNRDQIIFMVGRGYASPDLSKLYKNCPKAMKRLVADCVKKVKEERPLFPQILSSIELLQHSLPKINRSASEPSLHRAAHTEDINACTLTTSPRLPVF

[8] = biological target: Serine/threonine-protein kinase Nek6 (Homo sapiens, UniProt Q9HC98); assay: Inhibition of NEK6 (unknown origin)
Serine/threonine-protein kinase Nek6, sequence (Q9HC98 whole entry): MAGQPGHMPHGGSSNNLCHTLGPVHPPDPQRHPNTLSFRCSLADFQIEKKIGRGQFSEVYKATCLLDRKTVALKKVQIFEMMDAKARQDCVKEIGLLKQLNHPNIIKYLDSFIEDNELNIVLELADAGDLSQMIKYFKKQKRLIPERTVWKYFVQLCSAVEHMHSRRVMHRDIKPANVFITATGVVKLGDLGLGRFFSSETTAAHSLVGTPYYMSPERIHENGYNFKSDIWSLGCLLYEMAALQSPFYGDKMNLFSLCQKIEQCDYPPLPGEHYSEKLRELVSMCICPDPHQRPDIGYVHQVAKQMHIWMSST

[9] = biological target: Serine/threonine-protein kinase Nek9 (Homo sapiens, UniProt Q8TD19); assay: Inhibition of NEK9 (unknown origin)
[10] = biological target: T1, Serine/threonine-protein kinase N1 (Homo sapiens, UniProt Q16512); settings: dose 100.0 nM
Target sequence in this assay (Q16512 2-942 limits assumed): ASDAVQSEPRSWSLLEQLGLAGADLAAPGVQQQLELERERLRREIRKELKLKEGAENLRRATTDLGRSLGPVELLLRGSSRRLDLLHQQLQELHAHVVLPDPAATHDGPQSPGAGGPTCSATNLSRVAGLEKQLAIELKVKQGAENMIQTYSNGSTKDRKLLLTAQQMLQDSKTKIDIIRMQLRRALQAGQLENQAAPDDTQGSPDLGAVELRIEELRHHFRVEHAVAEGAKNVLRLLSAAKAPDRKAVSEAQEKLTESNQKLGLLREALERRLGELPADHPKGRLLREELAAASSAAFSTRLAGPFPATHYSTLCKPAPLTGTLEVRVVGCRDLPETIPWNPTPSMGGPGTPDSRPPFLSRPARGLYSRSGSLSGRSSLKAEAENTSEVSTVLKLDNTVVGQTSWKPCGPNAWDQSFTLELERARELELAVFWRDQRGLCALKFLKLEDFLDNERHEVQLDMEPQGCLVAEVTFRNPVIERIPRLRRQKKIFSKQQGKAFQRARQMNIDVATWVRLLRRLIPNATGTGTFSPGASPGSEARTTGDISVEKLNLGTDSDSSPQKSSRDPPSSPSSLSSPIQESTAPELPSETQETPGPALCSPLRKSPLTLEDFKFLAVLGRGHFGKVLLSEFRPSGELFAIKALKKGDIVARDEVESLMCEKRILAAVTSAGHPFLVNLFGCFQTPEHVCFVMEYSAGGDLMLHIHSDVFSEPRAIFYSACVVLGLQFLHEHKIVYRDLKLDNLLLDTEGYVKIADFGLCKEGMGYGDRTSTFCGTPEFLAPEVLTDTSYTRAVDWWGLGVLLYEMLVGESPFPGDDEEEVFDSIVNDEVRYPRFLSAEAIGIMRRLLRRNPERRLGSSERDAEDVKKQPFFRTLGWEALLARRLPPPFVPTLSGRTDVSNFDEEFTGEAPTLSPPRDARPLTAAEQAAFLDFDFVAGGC

[11] = biological target: Mitogen-activated protein kinase 12 (Homo sapiens, UniProt P53778); assay: Inhibition of MAPK12 (unknown origin)
[12] = biological target: Ephrin type-A receptor 8 (Homo sapiens, UniProt P29322); assay: Inhibition of EPHA8 (unknown origin)
Ephrin type-A receptor 8, sequence (P29322 whole entry): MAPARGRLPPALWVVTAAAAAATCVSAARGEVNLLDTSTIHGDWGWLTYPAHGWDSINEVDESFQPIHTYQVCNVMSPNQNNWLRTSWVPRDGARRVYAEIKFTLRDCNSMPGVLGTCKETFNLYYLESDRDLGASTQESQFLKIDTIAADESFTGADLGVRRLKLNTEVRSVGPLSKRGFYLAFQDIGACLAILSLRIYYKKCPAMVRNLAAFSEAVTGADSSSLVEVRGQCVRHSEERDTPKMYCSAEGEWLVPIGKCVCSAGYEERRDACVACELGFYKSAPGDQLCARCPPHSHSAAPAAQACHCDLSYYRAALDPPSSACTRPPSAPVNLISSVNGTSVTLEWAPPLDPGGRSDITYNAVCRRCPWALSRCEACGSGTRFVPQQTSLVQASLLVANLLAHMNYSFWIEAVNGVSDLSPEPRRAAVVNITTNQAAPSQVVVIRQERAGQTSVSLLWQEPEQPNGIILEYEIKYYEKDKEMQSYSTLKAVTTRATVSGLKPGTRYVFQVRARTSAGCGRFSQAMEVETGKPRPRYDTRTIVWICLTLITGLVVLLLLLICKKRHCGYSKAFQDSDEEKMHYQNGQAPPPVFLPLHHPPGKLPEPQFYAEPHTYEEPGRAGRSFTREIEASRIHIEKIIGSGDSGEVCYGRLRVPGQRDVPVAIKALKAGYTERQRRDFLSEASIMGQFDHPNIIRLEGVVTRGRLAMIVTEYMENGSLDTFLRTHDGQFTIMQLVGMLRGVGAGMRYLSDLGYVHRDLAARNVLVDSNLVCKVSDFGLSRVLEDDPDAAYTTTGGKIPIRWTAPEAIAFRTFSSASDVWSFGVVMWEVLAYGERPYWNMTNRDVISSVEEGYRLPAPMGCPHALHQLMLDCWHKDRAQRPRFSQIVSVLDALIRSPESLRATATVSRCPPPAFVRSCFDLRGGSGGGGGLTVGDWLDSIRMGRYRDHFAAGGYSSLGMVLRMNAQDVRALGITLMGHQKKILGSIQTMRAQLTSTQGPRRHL

[13] = biological target: Protein kinase C beta type (Homo sapiens, UniProt P05771); assay: Inhibition of PRKCB1 (unknown origin)
[14] = biological target: Serine/threonine-protein kinase PAK 2 (Homo sapiens, UniProt Q13177); assay: Inhibition of PAK2 (unknown origin)
[15] = biological target: Serine/threonine-protein kinase Sgk3 (Homo sapiens, UniProt Q96BR1); assay: Inhibition of SGKL (unknown origin)
[16] = biological target: Casein kinase I isoform gamma-2 (Homo sapiens, UniProt P78368); assay: Inhibition of CSNK1G2 (unknown origin)
Casein kinase I isoform gamma-2, sequence (P78368 whole entry, canonical isoform): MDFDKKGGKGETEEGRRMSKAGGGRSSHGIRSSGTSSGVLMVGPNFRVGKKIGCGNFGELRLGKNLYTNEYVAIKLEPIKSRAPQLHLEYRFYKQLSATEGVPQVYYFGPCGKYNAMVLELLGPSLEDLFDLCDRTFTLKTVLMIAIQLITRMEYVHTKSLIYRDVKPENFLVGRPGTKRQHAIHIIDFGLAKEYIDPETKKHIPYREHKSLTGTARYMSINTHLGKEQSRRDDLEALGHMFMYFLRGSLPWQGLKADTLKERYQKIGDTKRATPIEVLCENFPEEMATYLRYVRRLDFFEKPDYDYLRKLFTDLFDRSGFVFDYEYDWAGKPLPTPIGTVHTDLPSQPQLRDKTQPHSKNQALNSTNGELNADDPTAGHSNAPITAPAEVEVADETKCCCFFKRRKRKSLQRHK

[17] = biological target: Tyrosine-protein kinase CSK (Homo sapiens, UniProt P41240); assay: Inhibition of CSK (unknown origin)
[18] = biological target: Serine/threonine-protein kinase 26 (Homo sapiens, UniProt Q9P289); assay: Inhibition of MST4 (unknown origin)
[19] = biological target: Serine/threonine-protein kinase PLK3 (Homo sapiens, UniProt Q9H4B4); settings: dose 100.0 nM
[20] = biological target: Testis-specific serine/threonine-protein kinase 1 (Homo sapiens) (UniProt Q9BXA7); settings: dose 100.0 nM
[21] = biological target: Tyrosine-protein kinase Mer (Homo sapiens) (UniProt Q12866); settings: dose 100.0 nM
[22] = Inhibition of CDK2/cyclin A (unknown origin); set-up: species or system Homo sapiens
[23] = biological target: Calcium/calmodulin-dependent protein kinase type II subunit alpha (Homo sapiens, UniProt Q9UQM7); assay: Inhibition of CAMK2 alpha (unknown origin)
[24] = biological target: Homeodomain-interacting protein kinase 4 (Homo sapiens, UniProt Q8NE63); assay: Inhibition of HIPK4 (unknown origin)
[25] = biological target: Casein kinase II subunit alpha (Homo sapiens, UniProt P68400); assay: Inhibition of CSNK2A1 (unknown origin)
[26] = biological target: SRSF protein kinase 3 (Homo sapiens, UniProt Q9UPE1); assay: Inhibition of STK23 (unknown origin)
[27] = biological target: Serine/threonine-protein kinase Nek9 (Homo sapiens) (UniProt Q8TD19); settings: dose 100.0 nM
[28] = biological target: Mitogen-activated protein kinase 8 (Homo sapiens) (UniProt P45983); settings: dose 100.0 nM
[29] = test system: CMK; assay: Antiproliferative activity against human CMK cells harboring JAK3A572V mutant measured after 72 hrs by Alamar blue staining based analysis; type: functional, cell-based
Outline: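 Cells were exposed for 72 h at 37 °C under 5% CO2 to compound made up as DMSO stock and diluted in culture medium. Proliferation was then read by Alamar Blue.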

[30] = biological target: Signal transducer and activator of transcription 3 (Homo sapiens) (UniProt P40763); assay: Inhibition of STAT3 phosphorylation in human HEL cells by Western blot analysis; type: cell-based; settings: dose 0.1-5 µM
[31] = biological target: RAC-alpha serine/threonine-protein kinase (Homo sapiens, UniProt P31749); assay: Inhibition of AKT1 (unknown origin)
[32] = biological target: Mitogen-activated protein kinase 14 (Homo sapiens, UniProt Q16539); assay: Inhibition of MAPK14 (unknown origin)
Mitogen-activated protein kinase 14, sequence (Q16539 whole entry): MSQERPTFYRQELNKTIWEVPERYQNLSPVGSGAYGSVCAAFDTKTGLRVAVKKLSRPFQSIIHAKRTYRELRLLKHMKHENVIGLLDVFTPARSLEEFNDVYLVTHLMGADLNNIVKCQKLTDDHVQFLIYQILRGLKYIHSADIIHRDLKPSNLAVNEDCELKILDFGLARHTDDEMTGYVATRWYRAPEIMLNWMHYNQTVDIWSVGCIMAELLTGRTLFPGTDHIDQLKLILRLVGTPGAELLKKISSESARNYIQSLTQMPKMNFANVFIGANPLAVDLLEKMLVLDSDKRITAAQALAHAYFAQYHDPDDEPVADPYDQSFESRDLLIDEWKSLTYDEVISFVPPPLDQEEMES

[33] = biological target: Serine/threonine-protein kinase D2 (Homo sapiens) (UniProt Q9BZL6); settings: dose 100.0 nM
[34] = biological target: Mitogen-activated protein kinase kinase kinase 9 (Homo sapiens, UniProt P80192); assay: Inhibition of MAP3K9 (unknown origin)
[35] = biological target: Serine/threonine-protein kinase Sgk1 (Homo sapiens, UniProt O00141); assay: Inhibition of SGK (unknown origin)
[36] = biological target: MAP kinase-activated protein kinase 2 (Homo sapiens, UniProt P49137); assay: Inhibition of MAPKAPK2 (unknown origin)
[37] = biological target: Inhibitor of nuclear factor kappa-B kinase subunit beta (Homo sapiens) (UniProt O14920); settings: dose 100.0 nM
[38] = biological target: Serine/threonine-protein kinase PAK 6 (Homo sapiens, UniProt Q9NQU5); assay: Inhibition of PAK6 (unknown origin)
[39] = biological target: Serine/threonine-protein kinase BRSK1 (Homo sapiens, UniProt Q8TDC3); assay: Inhibition of BRSK1 (unknown origin)
[40] = biological target: Serine/threonine-protein kinase BRSK1 (Homo sapiens) (UniProt Q8TDC3); settings: dose 100.0 nM
[41] = biological target: Ribosomal protein S6 kinase beta-1 (Homo sapiens, UniProt P23443); settings: dose 100.0 nM
[42] = biological target: Tyrosine-protein kinase JAK1 (Homo sapiens) (UniProt P23458); settings: dose 100.0 nM
[43] = biological target: T1, Serine/threonine-protein kinase N1; assay: Inhibition of PKN1 (unknown origin)
[44] = biological target: Serine/threonine-protein kinase D3 (Homo sapiens) (UniProt O94806); settings: dose 100.0 nM
[45] = biological target: Muscle, skeletal receptor tyrosine-protein kinase (Homo sapiens, UniProt O15146); assay: Inhibition of MUSK (unknown origin)
[46] = biological target: Mitogen-activated protein kinase kinase kinase 8 (Homo sapiens, UniProt P41279); settings: dose 100.0 nM
[47] = biological target: Homeodomain-interacting protein kinase 1 (Homo sapiens, UniProt Q86Z02); settings: dose 100.0 nM
Homeodomain-interacting protein kinase 1, sequence (Q86Z02 whole entry, looked up): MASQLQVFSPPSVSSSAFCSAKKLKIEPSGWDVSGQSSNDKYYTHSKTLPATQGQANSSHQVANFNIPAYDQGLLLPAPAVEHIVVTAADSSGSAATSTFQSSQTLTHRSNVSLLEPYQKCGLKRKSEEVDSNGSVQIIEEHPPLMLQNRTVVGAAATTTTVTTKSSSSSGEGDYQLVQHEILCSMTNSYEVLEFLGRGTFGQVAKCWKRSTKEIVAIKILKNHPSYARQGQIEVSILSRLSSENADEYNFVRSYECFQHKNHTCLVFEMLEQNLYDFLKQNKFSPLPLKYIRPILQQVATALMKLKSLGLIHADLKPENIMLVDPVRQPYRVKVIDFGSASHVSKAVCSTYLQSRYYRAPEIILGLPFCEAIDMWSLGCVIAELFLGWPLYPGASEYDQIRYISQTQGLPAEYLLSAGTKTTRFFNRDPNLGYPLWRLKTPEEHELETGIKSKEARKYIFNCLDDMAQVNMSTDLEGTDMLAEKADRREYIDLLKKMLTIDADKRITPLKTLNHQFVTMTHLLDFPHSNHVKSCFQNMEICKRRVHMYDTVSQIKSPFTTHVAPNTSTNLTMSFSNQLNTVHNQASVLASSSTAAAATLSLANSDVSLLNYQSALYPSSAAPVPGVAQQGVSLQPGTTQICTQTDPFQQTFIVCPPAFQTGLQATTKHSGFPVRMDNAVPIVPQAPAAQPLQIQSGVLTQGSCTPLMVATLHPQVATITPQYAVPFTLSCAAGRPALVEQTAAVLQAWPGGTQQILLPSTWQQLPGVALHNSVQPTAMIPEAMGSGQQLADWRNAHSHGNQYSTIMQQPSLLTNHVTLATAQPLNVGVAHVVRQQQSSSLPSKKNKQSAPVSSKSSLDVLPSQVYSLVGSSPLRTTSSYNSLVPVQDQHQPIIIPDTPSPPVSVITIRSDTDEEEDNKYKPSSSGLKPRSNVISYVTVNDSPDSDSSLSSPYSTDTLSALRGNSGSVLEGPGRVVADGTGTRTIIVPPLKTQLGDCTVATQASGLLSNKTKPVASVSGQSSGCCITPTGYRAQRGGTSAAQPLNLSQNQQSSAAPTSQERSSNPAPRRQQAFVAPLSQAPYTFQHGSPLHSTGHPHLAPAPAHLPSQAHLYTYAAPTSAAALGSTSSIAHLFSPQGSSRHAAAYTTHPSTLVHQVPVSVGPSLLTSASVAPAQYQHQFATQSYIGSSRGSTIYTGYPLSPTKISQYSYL

For `N#CCNC(=O)c1ccc(-c2ccnc(Nc3ccc(N4CCOCC4)cc3)n2)cc1` [MOMELOTINIB], which inhibition [1] is on record?
The inhibition was under 50%.

And the IC50 [2]?
Its IC50 is over 1 µM.

What about the IC50 [3] of the same compound?
The IC50 was over 1 µM.

And the IC50 [4]?
The IC50 was over 1 µM.

What about the inhibition [5] of the same compound?
Its inhibition is under 50%.

What about the IC50 [6] of the same compound?
Its IC50 is under 1 µM.

And the inhibition [7]?
Its inhibition is under 50%.

And the IC50 [8]?
Its IC50 is over 1 µM.

What about the IC50 [9] of the same compound?
The IC50 was under 1 µM.

What about the inhibition [10] of the same compound?
Its inhibition is under 50%.

What about the IC50 [11] of the same compound?
Its IC50 is over 1 µM.

What about the IC50 [12] of the same compound?
The IC50 was over 1 µM.

What about the IC50 [13] of the same compound?
Its IC50 is over 1 µM.

And the IC50 [14]?
The IC50 was over 1 µM.

And the IC50 [15]?
Its IC50 is over 1 µM.

What about the IC50 [16] of the same compound?
Its IC50 is over 1 µM.

What about the IC50 [17] of the same compound?
The IC50 was over 1 µM.

And the IC50 [18]?
The IC50 was under 1 µM.

What about the inhibition [19] of the same compound?
Its inhibition is under 50%.

What about the inhibition [20] of the same compound?
Its inhibition is under 50%.

And the inhibition [21]?
Its inhibition is under 50%.

And the IC50 [22]?
Its IC50 is under 0.1 µM.

What about the IC50 [23] of the same compound?
Its IC50 is over 1 µM.

And the IC50 [24]?
The IC50 was under 1 µM.

And the IC50 [25]?
The IC50 was over 1 µM.

What about the IC50 [26] of the same compound?
The IC50 was over 1 µM.

And the inhibition [27]?
The inhibition was under 50%.

And the inhibition [28]?
Its inhibition is over 50%.

And the IC50 [29]?
Its IC50 is 0.7 µM.

What about the inhibition [30] of the same compound?
Its inhibition is “Dose-Dependent Effect”.

And the IC50 [31]?
Its IC50 is over 1 µM.

And the IC50 [32]?
Its IC50 is over 1 µM.

And the inhibition [33]?
Its inhibition is under 50%.

And the IC50 [34]?
The IC50 was under 1 µM.

And the IC50 [35]?
Its IC50 is under 1 µM.

What about the IC50 [36] of the same compound?
Its IC50 is over 1 µM.

And the inhibition [37]?
The inhibition was under 50%.

What about the IC50 [38] of the same compound?
The IC50 was over 1 µM.

And the IC50 [39]?
The IC50 was under 1 µM.

And the inhibition [40]?
Its inhibition is under 50%.

And the inhibition [41]?
The inhibition was under 50%.

What about the inhibition [42] of the same compound?
The inhibition was over 50%.

And the IC50 [43]?
The IC50 was under 1 µM.

And the inhibition [44]?
The inhibition was over 50%.

And the IC50 [45]?
The IC50 was under 1 µM.

And the inhibition [46]?
Its inhibition is under 50%.

And the inhibition [47]?
The inhibition was under 50%.
